{
  "source": "ChEMBL document CHEMBL5678806",
  "about": "“NMS-P937, an orally available, specific small-molecule polo-like kinase 1 inhibitor with antitumor activity in solid and hematologic malignancies” (Mol Cancer Ther, 2012)",
  "key": {"[1]": {"test": "Clearance in Beagle dog at 5 mg/kg, iv by LC-MS analysis", "assay_type": "ADME, organism-based, Canis lupus familiaris", "settings": "in vivo"}, "BT-474": {"test_system": "BT-474", "test": "Antiproliferative activity against human BT-474 cells assessed as inhibition of cell growth incubated for 72 hrs by cell-titer glo assay", "assay_type": "functional, cell-based", "settings": "BT-474, 72 h", "method_in_brief": "(§1)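 Cells seeded 10,000–30,000/cm² (adherent) or 100,000/mL (suspension) in medium with 10% fetal calf serum; after 24 h treated in duplicate with serial dilutions for 72 h. Viable cells read by CellTiter-Glo luminescence; IC50 from sigmoidal fit; at least two independent experiments.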"}, "A2780 [2]": {"test_system": "A2780", "test": "Induction of mitosis in human A2780 cells xenografted in nu/nu mouse assessed as decreased NPM phosphorylation on Thr199 at 60 mg/kg, po administered for 12 to 24 hrs by immunohistochemistry analysis", "assay_type": "functional, organism-based", "settings": "time lower […], time upper 24.0 hrs"}, "NCI-H1770": {"test_system": "NCI-H1770", "test": "Antiproliferative activity against human NCI-H1770 cells assessed as inhibition of cell growth incubated for 72 hrs by cell-titer glo assay", "assay_type": "functional, cell-based", "settings": "NCI-H1770, 72 h", "method_in_brief": "(§2)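 Cells from ATCC or ECACC, kept in supplier-recommended medium with 1% penicillin-streptomycin at 37°C, 5% CO₂. Seeded at 10,000–30,000/cm² (adherent) or 100,000/mL (nonadherent) in medium with 10% fetal calf serum. Dosed after 24 h in duplicate with serial dilutions. Viable cells read by CellTiter-Glo 72 h later. IC50 from sigmoidal fit. At least two independent experiments.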"}, "[3]": {"target": "Hepatocyte growth factor receptor (Homo sapiens, UniProt P08581)", "test": "Inhibition of MET (unknown origin) in presence of [gamma-33P]ATP"}, "A2780 [4]": {"test_system": "A2780", "test": "Antitumor activity against human A2780 cells xenografted in nu/nu mouse assessed as tumor growth inhibition at 60 mg/kg, po administered for 10 days", "settings": "time 10.0 day"}, "[5]": {"test": "Tmax in Sprague-Dawley rat at 10 mg/kg, po by LC-MS analysis", "assay_type": "ADME, organism-based", "settings": "in vivo"}, "U2OS": {"test_system": "U2OS", "test": "Induction of cell death in human U2OS cells assessed as reduced cell number at 1 uM by time lapse microscopy analysis", "assay_type": "functional, cell-based", "settings": "time lower […], time upper 48.0 hrs, TDE = time-dependent effect"}, "[6]": {"test": "Cmax in male cynomolgus monkey at 5 mg/kg, iv by LC-MS analysis", "assay_type": "ADME, organism-based, Macaca fascicularis", "settings": "in vivo"}, "NCI-H1299": {"test_system": "NCI-H1299", "test": "Antiproliferative activity against human NCI-H1299 cells assessed as inhibition of cell growth incubated for 72 hrs by cell-titer glo assay", "assay_type": "functional, cell-based", "settings": "NCI-H1299, 72 h", "method_in_brief": "as §2"}, "[7]": {"target": "Tyrosine-protein kinase BTK (Homo sapiens) (UniProt Q06187)", "sequence (Q06187 whole entry)": "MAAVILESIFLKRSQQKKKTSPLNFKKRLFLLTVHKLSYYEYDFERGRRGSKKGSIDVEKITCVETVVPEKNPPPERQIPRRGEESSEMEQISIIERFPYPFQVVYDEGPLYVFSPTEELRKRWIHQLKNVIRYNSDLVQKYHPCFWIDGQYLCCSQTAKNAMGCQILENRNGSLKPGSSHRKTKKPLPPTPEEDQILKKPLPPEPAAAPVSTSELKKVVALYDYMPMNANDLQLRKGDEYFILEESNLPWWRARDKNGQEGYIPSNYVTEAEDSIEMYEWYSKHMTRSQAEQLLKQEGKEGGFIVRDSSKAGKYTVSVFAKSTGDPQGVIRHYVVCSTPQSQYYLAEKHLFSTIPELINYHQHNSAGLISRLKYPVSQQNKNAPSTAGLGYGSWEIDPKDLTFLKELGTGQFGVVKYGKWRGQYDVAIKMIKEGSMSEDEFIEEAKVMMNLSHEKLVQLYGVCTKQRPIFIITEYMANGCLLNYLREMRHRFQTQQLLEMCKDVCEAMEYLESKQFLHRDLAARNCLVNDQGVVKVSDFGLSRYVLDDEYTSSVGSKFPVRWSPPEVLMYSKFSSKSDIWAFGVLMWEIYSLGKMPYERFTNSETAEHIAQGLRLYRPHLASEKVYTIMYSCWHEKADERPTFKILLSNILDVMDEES", "test": "Inhibition of N-terminal His6-tagged recombinant full-length human BTK expressed in baculovirus infected Sf21 cells assessed as residual activity at 0.1 uM relative to control"}, "[8]": {"target": "Dual specificity protein kinase CLK2 (Homo sapiens) (UniProt P49760)", "sequence (P49760 whole entry, looked up)": "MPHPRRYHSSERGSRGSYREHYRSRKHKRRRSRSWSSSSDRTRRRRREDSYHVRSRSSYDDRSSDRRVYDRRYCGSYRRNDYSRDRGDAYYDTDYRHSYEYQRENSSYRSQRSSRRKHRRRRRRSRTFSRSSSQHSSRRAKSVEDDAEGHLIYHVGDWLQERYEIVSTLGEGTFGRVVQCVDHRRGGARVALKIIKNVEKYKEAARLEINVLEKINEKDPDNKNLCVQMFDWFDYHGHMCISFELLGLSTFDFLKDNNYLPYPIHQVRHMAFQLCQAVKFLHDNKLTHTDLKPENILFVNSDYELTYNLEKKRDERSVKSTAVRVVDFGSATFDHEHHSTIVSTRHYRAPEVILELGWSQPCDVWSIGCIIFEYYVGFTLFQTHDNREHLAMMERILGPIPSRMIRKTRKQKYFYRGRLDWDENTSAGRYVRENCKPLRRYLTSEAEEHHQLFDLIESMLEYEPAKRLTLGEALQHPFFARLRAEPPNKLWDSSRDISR", "test": "Inhibition of N-terminal GST-tagged recombinant human CLK2 (138 to end residues) expressed in baculovirus infected Sf21 cells assessed as residual activity at 0.1 uM relative to control"}, "[9]": {"test": "AUC in Beagle dog at 5 mg/kg, po by LC-MS analysis", "assay_type": "ADME, organism-based, Canis lupus familiaris", "settings": "in vivo"}, "COLO 320": {"test_system": "COLO 320", "test": "Antiproliferative activity against human COLO 320 cells assessed as inhibition of cell growth incubated for 72 hrs by cell-titer glo assay", "assay_type": "functional, cell-based", "settings": "COLO 320, 72 h", "method_in_brief": "as §1"}, "[10]": {"target": "Ephrin type-A receptor 4 (Homo sapiens) (UniProt P54764)", "sequence (P54764 whole entry, the tested form may be a part)": "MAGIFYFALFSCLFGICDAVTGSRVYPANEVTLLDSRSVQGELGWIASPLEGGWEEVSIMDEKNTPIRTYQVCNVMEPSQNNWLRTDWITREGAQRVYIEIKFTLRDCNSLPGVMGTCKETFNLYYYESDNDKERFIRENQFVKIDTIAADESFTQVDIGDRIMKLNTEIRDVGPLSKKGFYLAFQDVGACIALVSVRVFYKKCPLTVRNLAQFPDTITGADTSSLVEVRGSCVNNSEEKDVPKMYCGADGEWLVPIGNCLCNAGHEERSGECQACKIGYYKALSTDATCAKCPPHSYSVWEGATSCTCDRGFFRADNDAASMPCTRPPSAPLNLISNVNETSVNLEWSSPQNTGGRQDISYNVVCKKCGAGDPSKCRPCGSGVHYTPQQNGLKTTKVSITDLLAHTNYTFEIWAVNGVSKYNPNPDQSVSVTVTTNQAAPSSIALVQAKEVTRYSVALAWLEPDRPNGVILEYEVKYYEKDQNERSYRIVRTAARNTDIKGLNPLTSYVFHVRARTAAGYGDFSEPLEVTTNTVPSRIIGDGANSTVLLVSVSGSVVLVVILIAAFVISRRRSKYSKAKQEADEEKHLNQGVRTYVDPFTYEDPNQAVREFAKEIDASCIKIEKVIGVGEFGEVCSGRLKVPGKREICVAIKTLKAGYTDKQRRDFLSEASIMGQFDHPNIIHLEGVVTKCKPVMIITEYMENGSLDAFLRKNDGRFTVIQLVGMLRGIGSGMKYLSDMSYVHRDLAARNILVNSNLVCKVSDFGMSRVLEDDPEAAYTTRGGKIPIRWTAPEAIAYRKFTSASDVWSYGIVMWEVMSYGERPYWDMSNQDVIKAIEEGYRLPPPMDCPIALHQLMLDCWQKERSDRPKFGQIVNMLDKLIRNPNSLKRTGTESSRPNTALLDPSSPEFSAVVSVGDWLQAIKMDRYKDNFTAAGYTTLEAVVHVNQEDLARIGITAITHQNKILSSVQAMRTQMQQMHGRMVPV", "test": "Inhibition of N-terminal His6-tagged recombinant human EphA4 (601 to 892 residues) expressed in baculovirus infected Sf21 cells assessed as residual activity at 1 uM relative to control"}, "[11]": {"target": "PAS domain-containing serine/threonine-protein kinase (Homo sapiens) (UniProt Q96RG2)", "sequence (Q96RG2 whole entry, the tested form may be a part)": "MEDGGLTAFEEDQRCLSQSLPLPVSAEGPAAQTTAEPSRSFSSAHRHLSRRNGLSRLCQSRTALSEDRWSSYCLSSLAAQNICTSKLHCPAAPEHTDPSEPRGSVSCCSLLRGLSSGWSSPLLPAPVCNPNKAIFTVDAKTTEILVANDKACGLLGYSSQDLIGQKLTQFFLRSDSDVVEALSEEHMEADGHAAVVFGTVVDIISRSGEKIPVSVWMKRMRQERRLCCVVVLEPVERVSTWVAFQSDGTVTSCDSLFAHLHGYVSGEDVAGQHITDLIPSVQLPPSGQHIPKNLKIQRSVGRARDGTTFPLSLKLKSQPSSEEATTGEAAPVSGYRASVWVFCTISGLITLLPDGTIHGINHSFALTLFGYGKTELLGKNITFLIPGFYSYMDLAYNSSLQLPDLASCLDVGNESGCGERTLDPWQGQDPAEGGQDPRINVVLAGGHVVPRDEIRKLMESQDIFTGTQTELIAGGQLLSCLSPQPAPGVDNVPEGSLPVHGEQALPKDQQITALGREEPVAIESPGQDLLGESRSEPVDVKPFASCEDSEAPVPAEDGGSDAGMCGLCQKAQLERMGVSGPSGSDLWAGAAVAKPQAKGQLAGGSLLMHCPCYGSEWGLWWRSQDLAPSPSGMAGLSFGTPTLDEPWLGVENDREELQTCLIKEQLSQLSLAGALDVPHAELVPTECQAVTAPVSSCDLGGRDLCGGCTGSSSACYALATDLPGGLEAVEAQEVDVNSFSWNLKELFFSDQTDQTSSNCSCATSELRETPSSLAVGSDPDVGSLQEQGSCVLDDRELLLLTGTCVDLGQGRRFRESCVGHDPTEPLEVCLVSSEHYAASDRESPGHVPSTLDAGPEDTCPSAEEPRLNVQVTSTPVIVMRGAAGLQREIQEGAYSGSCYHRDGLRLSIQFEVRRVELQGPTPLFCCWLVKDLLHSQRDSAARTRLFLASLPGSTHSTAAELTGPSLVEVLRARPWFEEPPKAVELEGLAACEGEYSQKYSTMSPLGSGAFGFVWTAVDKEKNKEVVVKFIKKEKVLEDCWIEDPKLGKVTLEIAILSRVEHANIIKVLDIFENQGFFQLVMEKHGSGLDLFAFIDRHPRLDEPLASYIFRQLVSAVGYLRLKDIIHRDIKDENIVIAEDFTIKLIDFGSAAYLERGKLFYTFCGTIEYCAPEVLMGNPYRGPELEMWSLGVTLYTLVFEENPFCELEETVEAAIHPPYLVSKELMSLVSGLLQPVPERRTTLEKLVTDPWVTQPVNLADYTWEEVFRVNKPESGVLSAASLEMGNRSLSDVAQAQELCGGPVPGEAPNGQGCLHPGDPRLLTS", "test": "Inhibition of human PASK assessed as residual activity at 0.1 uM relative to control"}, "A2780 [12]": {"test_system": "A2780", "test": "Induction of DNA damage in human A2780 cells assessed as H2AX phosphorylation at 0.5 to 1 uM incubated for 8 hrs followed by compound washout and measured after 24 to 48 hrs by Western blotting analysis", "assay_type": "functional, cell-based", "settings": "dose 0.5-1 µM"}, "JIMT-1": {"test_system": "JIMT-1", "test": "Antiproliferative activity against human JIMT-1 cells assessed as inhibition of cell growth incubated for 72 hrs by cell-titer glo assay", "assay_type": "functional, cell-based", "settings": "JIMT-1, 72 h", "method_in_brief": "(§3)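 Cells seeded at 10,000–30,000/cm² (adherent) or 100,000/mL (nonadherent) in medium with 10% fetal calf serum; after 24 h, treated in duplicate with serial dilutions for 72 h. Viable cell number read by CellTiter-Glo luminescence; IC50 from sigmoidal fit; at least two independent experiments.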"}, "K562": {"test_system": "K562", "test": "Antiproliferative activity against human K562 cells assessed as inhibition of cell growth incubated for 72 hrs by cell-titer glo assay", "assay_type": "functional, cell-based", "settings": "K562, 72 h", "method_in_brief": "as §3"}, "[13]": {"target": "Ribosomal protein S6 kinase alpha-3 (Homo sapiens) (UniProt P51812)", "sequence (P51812 whole entry)": "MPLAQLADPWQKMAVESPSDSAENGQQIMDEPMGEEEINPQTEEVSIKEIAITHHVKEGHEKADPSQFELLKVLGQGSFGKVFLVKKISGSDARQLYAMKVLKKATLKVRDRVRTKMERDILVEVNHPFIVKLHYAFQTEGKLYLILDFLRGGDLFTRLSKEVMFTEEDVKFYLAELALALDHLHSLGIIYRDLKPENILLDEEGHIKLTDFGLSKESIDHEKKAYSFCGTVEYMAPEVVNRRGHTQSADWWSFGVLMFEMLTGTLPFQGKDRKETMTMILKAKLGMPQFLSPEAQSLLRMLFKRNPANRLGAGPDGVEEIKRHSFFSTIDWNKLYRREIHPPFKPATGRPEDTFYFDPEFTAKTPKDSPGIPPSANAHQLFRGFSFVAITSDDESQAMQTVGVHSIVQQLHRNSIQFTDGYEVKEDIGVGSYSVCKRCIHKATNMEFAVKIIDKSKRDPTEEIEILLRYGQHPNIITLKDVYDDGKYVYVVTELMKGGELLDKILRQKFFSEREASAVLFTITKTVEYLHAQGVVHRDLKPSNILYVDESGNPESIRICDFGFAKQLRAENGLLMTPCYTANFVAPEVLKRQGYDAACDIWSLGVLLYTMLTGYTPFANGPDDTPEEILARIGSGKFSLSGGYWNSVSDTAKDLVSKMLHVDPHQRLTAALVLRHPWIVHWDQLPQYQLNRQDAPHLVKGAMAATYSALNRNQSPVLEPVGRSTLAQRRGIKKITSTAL", "test": "Inhibition of N-terminal His6 tagged recombinant human full-length Rsk2 expressed in baculovirus infected Sf21 cells assessed as residual activity at 1 uM relative to control"}, "[14]": {"target": "Tyrosine-protein kinase Lyn (Mus musculus) (UniProt P25911)", "test": "Inhibition of N-terminal his6-tagged recombinant full-length mouse Lyn expressed in baculovirus infected Sf21 cells assessed as residual activity at 0.1 uM relative to control"}, "[15]": {"test": "Tmax in nu/nu mouse at 10 mg/kg, po by LC-MS analysis", "assay_type": "ADME, organism-based", "settings": "in vivo"}, "[16]": {"target": "Maternal embryonic leucine zipper kinase (Homo sapiens) (UniProt Q14680)", "sequence (Q14680 whole entry, looked up, the tested form may be a part)": "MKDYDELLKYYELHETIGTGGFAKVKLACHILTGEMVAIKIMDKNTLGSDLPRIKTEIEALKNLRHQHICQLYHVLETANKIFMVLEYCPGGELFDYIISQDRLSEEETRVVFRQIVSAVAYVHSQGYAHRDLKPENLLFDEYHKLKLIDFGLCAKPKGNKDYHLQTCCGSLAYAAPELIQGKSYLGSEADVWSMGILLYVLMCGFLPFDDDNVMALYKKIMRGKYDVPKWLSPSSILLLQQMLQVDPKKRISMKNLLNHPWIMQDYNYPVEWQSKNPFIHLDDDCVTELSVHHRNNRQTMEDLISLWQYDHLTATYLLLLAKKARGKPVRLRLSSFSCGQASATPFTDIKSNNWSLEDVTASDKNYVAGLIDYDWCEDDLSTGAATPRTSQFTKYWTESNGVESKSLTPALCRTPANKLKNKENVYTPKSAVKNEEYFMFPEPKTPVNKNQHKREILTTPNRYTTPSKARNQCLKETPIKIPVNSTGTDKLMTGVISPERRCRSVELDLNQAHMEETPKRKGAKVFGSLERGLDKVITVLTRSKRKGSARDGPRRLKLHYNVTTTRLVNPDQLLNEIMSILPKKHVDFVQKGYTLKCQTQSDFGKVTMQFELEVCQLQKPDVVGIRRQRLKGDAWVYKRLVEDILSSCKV", "test": "Inhibition of N-terminal GST-tagged recombinant human MELK (1 to 340 residues) expressed in baculovirus infected Sf21 cells assessed as residual activity at 1 uM relative to control"}, "[17]": {"target": "Cyclin-dependent kinase 4/cyclin D1 (Homo sapiens, UniProt P11802)", "test": "Inhibition of CDK4/CycD1 (unknown origin) in presence of [gamma-33P]ATP", "assay_type": "protein-complex assay"}, "Casein kinase 2": {"target": "Casein kinase 2 (Homo sapiens, UniProt P67870+P68400+P19784+Q8NEV1)", "test": "Inhibition of CK2 (unknown origin) in presence of [gamma-33P]ATP", "assay_type": "protein assay"}, "SNB-19": {"test_system": "SNB-19", "test": "Antiproliferative activity against human SNB-19 cells assessed as inhibition of cell growth incubated for 72 hrs by cell-titer glo assay", "assay_type": "functional, cell-based", "settings": "SNB-19, 72 h"}, "A2780 [18]": {"test_system": "A2780", "test": "Induction of cell cycle arrest in human A2780 cells assessed as accumulation of cells in G2/M phase by measuring upregulated PLK1 expression incubated for 24 hrs by Western blotting analysis", "assay_type": "functional, cell-based", "settings": "dose 0.02-0.2 µmol/L", "method_in_brief": "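A2780 ovarian carcinoma cells treated 24 h with a range of concentrations, with DMSO and nocodazole controls. 20 µg protein extract separated by SDS-PAGE and immunoblotted with chemiluminescent detection. Probed for total and phospho-Thr210 PLK1, phospho-Ser10 histone H3, phospho-Thr199 NPM and phospho-Tyr15 CDK1. Total NPM, tubulin and total CDK1 served as loading controls.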"}, "NHDF": {"test_system": "NHDF", "test": "Induction of mitosis in human NHDF cells at 0.0001 to 100 uM incubated for >= 24 hrs followed by compound washout by cell titer glow assay", "assay_type": "toxicity, cell-based", "settings": "dose 0.0001-100 µM"}},
  "note": "Active and inactive are the calls of the source. No cut-off for these calls is given here.",
  "data": [
    {"smiles": "CN1CCN(c2ccc(OC(F)(F)F)c(Nc3ncc4c(n3)-c3c(c(C(N)=O)nn3CCO)CC4)c2)CC1", "note": "[ONVANSERTIB]", "values": [
      {"measurement": "clearance", "setting": "[1]", "value": 43.8, "unit": "mL/min/kg"},
      {"measurement": "IC50", "setting": "BT-474", "value": 156, "unit": "nM"},
      {"measurement": "Activity", "setting": "A2780 [2]", "value": "Active"},
      {"measurement": "IC50", "setting": "NCI-H1770", "value": 68, "unit": "nM"},
      {"measurement": "IC50", "setting": "[3]", "value": "> 10000", "unit": "nM"},
      {"measurement": "TGI", "setting": "A2780 [4]", "value": "Active"},
      {"measurement": "Tmax", "setting": "[5]", "value": 3, "unit": "h"},
      {"measurement": "Activity", "setting": "U2OS", "value": "Tde"},
      {"measurement": "Cmax", "setting": "[6]", "value": 3000, "unit": "nM"},
      {"measurement": "IC50", "setting": "NCI-H1299", "value": 347, "unit": "nM"},
      {"measurement": "Activity", "setting": "[7]", "value": 83, "unit": "%"},
      {"measurement": "Activity", "setting": "[8]", "value": 52, "unit": "%"},
      {"measurement": "AUC", "setting": "[9]", "value": 8.1, "unit": "µM·h"},
      {"measurement": "IC50", "setting": "COLO 320", "value": 192, "unit": "nM"},
      {"measurement": "Activity", "setting": "[10]", "value": 80, "unit": "%"},
      {"measurement": "Activity", "setting": "[11]", "value": 127, "unit": "%"},
      {"measurement": "Activity", "setting": "A2780 [12]", "value": "Active"},
      {"measurement": "IC50", "setting": "JIMT-1", "value": 105, "unit": "nM"},
      {"measurement": "IC50", "setting": "K562", "value": 87, "unit": "nM"},
      {"measurement": "Activity", "setting": "[13]", "value": 89, "unit": "%"},
      {"measurement": "Activity", "setting": "[14]", "value": 137, "unit": "%"},
      {"measurement": "Tmax", "setting": "[15]", "value": 0.4, "unit": "h"},
      {"measurement": "Activity", "setting": "[16]", "value": 71, "unit": "%"},
      {"measurement": "IC50", "setting": "[17]", "value": "> 10000", "unit": "nM"},
      {"measurement": "IC50", "setting": "Casein kinase 2", "value": 826, "unit": "nM"},
      {"measurement": "IC50", "setting": "SNB-19", "value": 224, "unit": "nM"},
      {"measurement": "Activity", "setting": "A2780 [18]", "value": "Dose-Dependent Effect"},
      {"measurement": "Activity", "setting": "NHDF", "value": "Toxic"}
    ]}
  ]
}
